Screening data: PubChem BioAssay, several laboratories
Tb MetRS inh = blocks T. brucei methionyl-tRNA synthetase activity; purified T. brucei MetRS, ATP depletion, Kinase-Glo luminescence; inhibition, % at 11.9 µM; 360,000 compounds, 0.4% hits;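 active = inhibition above a per-plate cutoff of the control wells' mean inhibition plus 3 SD, cut at about 5.5% in these data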
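assay system = parasite MetRS enzyme | timing = 15 min preincubation, 2 h reaction, all 25 °C | evaluation = percent inhibition relative to median high and low control wells | medium = HEPES buffer containing pyrophosphatase, BSA, spermine, DTT | compound = single dose, 11.9 µM final nominal, 0.9% final DMSO | detection = Kinase-Glo luminescence, ATP depletion format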
pCIP destab = p/CIP protein destabilization; Q05BA5; F442A p/CIP-EGFP cells, EGFP fluorescence, 16 h; decrease of EGFP signal, % at 10 µM; 290,000 compounds, 0.01% hits;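 active = EGFP signal decrease of at least 30% at 10 µM or well 3 SD below plate mean, unless failing retest; inactive = the rest, including hits failing retest or dose response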
APOBEC3A inh = blocks human APOBEC3A ssDNA deamination; P31941; inhibition, % at 20 µM; recombinant A3A, FAM/TAMRA ssDNA deamination fluorescence; 330,000 compounds, 0.41% hits;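 active = at least 40% inhibition at 20 µM here, with at most 30% in a related deaminase screen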
Target sequence (P31941 whole entry, looked up): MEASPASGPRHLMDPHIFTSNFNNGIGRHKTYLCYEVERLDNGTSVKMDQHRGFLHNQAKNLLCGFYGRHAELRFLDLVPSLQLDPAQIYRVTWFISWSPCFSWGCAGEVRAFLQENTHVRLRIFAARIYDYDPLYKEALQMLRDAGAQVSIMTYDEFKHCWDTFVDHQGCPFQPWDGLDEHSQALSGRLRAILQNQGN
PHOSPHO1 block = blocks human PHOSPHO1 phosphatase activity; recombinant PHOSPHO1, absorbance phosphatase assay; inhibition, % at 13.3 µM; Q8TCT1; AID 1565; 290,000 compounds, 1.1% hits; in the data active = inhibition above about 60%
Target sequence (Q8TCT1 whole entry, looked up): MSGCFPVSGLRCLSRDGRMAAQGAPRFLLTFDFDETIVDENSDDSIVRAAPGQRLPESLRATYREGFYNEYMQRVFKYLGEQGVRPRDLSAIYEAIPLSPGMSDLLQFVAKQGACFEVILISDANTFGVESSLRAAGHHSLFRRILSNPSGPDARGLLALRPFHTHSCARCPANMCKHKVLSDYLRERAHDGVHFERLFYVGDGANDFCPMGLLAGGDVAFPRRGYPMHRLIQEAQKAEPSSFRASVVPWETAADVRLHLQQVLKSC
APOBEC3G inh = blocks human APOBEC3G single-stranded DNA deamination. AID 493012. 330,000 compounds, 0.28% hits. Q9HC16. inhibition, % at 20 µM. recombinant A3G, ssDNA deamination FAM/TAMRA fluorescence;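 active = inhibition of at least 40% at 20 µM, with no more than 30% in the related APOBEC3A deaminase screen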
A3A conf = confirmation of human APOBEC3A DNA deaminase inhibitors; shares compounds with APOBEC3A inh; recombinant A3A, ssDNA deaminase UDG fluorescence assay; inhibition, % at 20 µM; 1,400 compounds, 63% hits; AID 493151;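 active = inhibition reaching a set limit, 80% of the first screen's cutoff, at 20 µM in any replicate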
UDG A3A counter = counter-screen for APOBEC3A inhibitors: UDG; shares compounds with APOBEC3A inh; UDG counterscreen, FAM/TAMRA uracil oligo fluorescence; inhibition, % at 20 µM; 1,000 tested, under 10 active; call rule not given here
Numbers stand for hits; – = inactive; · = no result given. Only some compounds are listed: those with a hit (about 1.8% of all), similar ones and a draw of the others.

SMILES	Tb MetRS inh	pCIP destab	APOBEC3A inh	PHOSPHO1 block	APOBEC3G inh	A3A conf	UDG A3A counter
O=C(O)c1cc(-c2ccc(/C=C3\NC(=O)N(c4ccccc4)C3=O)o2)ccc1Cl	–	–	58	67	–	35	–
COCCn1nnnc1C(c1cc2cc(OC)ccc2[nH]c1=O)N1CCC(Cc2ccccc2)CC1 (stereo not given)	–	–	–	–	–	·	·
Nc1nnc(SCC(=O)N2CCN(Cc3ccccc3)CC2)s1	–	–	64	–	–	–	·
O=C(Nc1ccccc1N1CCOCC1)c1ccc(Cl)c(S(=O)(=O)N2CCCC2)c1	–	·	–	·	–	·	·
Cc1cc(N/N=C/c2ccc(O)cc2)nc(NS(=O)(=O)c2ccccc2)n1	–	–	49	–	–	39	–
COc1cc(OC)cc(-c2nnc(SCC(=O)Nc3cccc(C(=O)O)c3)s2)c1	–	–	–	–	–	·	·
COc1ccccc1OCCSc1nnc(CNC(=O)c2ccco2)n1C	–	–	47.8	–	–	–	·
COc1ccc(N=C2NC(=O)/C(=C\c3ccco3)S2)cc1	–	–	64	–	–	36	–
CCOc1ccc(N/C(=C(/C(Cl)=C(Cl)Cl)[N+](=O)[O-])n2cncn2)cc1	·	–	–	–	–	·	·
CC(O)(c1ccccc1)c1ccc2ccccc2n1 (stereo not given)	–	·	·	·	·	·	·
CN(C)CCN(C)C1CN(CCc2ccccc2)S(=O)(=O)C1 (stereo not given)	–	·	·	·	·	·	·
CCC(=O)Oc1ccc(C(=O)Nc2cccc(C(=O)c3ccccc3)c2)cc1	–	–	45	–	–	–	–
COC(=O)c1ccc(N2CCOCC2)c(NC(=O)c2cccnc2)c1	–	–	–	–	–	·	·
CCn1c(/C=C/N(C)c2ccccc2)[n+](CC)c2ccc(Cl)cc21	–	–	42	–	–	64	–
Cc1ccc(NC(=O)CN2C(=O)S/C(=C/c3ccc(-c4cc(C(=O)O)ccc4C)o3)C2=O)cc1C	–	–	63	–	–	43	–
Cc1ccc(C(OCC(C)(C)C[N+](C)(C)C)c2ccccc2)cc1 (stereo not given)	–	–	65	–	–	76	–
O=C(CNCc1ccccc1Cl)NCc1ccco1	–	–	–	–	–	·	·
CC(=O)c1c(C)[nH]c(C(=O)OCC(=O)NCCC2=CCCCC2)c1C	–	·	–	·	–	·	·
O=C(CSc1ccccn1)N1CCc2ccccc21	–	–	66	–	–	–	·
C=CCNC(=O)c1ccccc1NC(=O)C1CC(=O)N(C(C)C)C1 (stereo not given)	–	–	–	–	–	·	·
COc1ccc2c(C)cc(N3CCN(Cc4ccccc4)CC3)nc2c1	–	–	41.0	–	–	–	·
Clc1ccc(CSc2ncnc3c2ncn3C2CCCCO2)cc1 (stereo not given)	–	·	·	·	·	·	·
Cn1nc([N+](=O)[O-])nc1S(C)(=O)=O	–	–	88	–	–	88	–
CCOc1ccc(OCCCC(=O)N2CCN(S(=O)(=O)c3ccc(Cl)cc3)CC2)cc1	–	·	70	·	–	77	–
O=C(CC12CCC(CC1)C2)NCc1ccc2c(c1)OCO2	–	–	44	–	–	–	–
SMILES	Tb MetRS inh	pCIP destab	APOBEC3A inh	PHOSPHO1 block	APOBEC3G inh	A3A conf	UDG A3A counter
Cc1cccc(CNc2ncnc3[nH]ncc23)c1	–	·	·	·	·	·	·
CCN(CC)CCCNC(=O)C1CCN(c2ncnc3c2sc2cccc(F)c23)CC1	–	–	48	–	–	–	–
Nc1cccc(CCc2nc3cc4ccccc4cc3[nH]2)c1	–	–	–	–	–	·	·
O=C(Nc1cccc2ncccc12)c1ccc(Cl)cc1	–	–	65.5	–	–	41.7	·
COc1ccc(NC(=O)CN(C)C(=O)c2cccc(S(=O)(=O)N3CCN(C)CC3)c2)cc1	–	·	55	·	–	–	·
COC(=O)C(NC(=O)c1c(C)nn(C)c1Cl)c1ccccc1 (stereo not given)	–	–	–	–	–	·	·
Oc1ccccc1/C=N/[n+]1ccccc1	–	–	69	–	–	66	–
O=C(CCCc1c[nH]c2ccccc12)NCc1ccc2c(c1)OCO2	–	–	–	–	–	·	·
CCOc1c(C=C(C#N)C#N)c2ccccc2n1CC	–	–	42	–	–	–	–
COc1ccc(-c2[nH]nc3c2C(c2ccc(OC(=O)N4CCOCC4)cc2)C(C#N)=C(N)O3)cc1 (stereo not given)	·	–	–	–	–	·	·
CC(C)Oc1ccc(OCCSc2nc3ccccc3n2CC(=O)O)cc1	–	–	70	–	–	–	·
CCCCn1c(N)c(N(CC(C)C)C(=O)CCNC(=O)c2ccc([N+](=O)[O-])cc2)c(=O)[nH]c1=O	–	·	–	·	–	·	·
Cc1cc(-c2ccccc2)nc(=O)[nH]1	–	–	–	–	–	·	·
O=C(CSc1n[nH]c(-c2ccncc2)n1)Nc1ccc(Cl)c(Cl)c1	–	–	59.3	–	–	48.3	–
Cc1cccc(NC(=O)CSc2ccc(C(N)=O)cc2[N+](=O)[O-])c1C	–	–	44	–	–	–	·
Cc1ccc(C(=O)O)cc1-c1ccc(C=C2C(=O)c3ccccc3C2=O)o1	–	–	44	–	–	35	–
O=C(/C=C/c1ccco1)N1CCN(S(=O)(=O)c2ccccc2)CC1	–	·	41.1	·	–	–	·
COc1ccc(N(CC(=O)N2CCCCCC2)S(=O)(=O)c2ccccc2[N+](=O)[O-])c(OC)c1	–	–	50	–	–	62	–
CCOC(=O)C1=C(C)Nc2sc(C(=O)c3ccc(C)cc3)c(N)c2C1c1ccc(C(=O)OC)cc1 (stereo not given)	–	–	–	–	–	·	·
CCOc1cc(N2CCOCC2)c(OCC)cc1NC(=O)c1c(C)noc1C	–	·	43.2	·	–	–	·
CCN1CCN(S(=O)(=O)c2ccc(Cl)c(C(=O)Nc3ccc(OC(F)F)cc3)c2)CC1	–	–	–	–	–	·	·
CCN1CCN(c2ccc(S(=O)(=O)N3CCCCC3)cc2NC(=O)COc2cc(C)ccc2Cl)CC1	–	·	56.8	·	–	72.7	–
COc1cccc(NC(=O)Nc2nnc(Cc3ccc(OC)c(OC)c3)s2)c1	–	–	–	–	–	·	·
Cc1cccc(Nc2ncnc3ccc(Br)cc23)c1	–	–	–	–	–	·	·
CCN(CC(=O)Nc1c(F)cccc1F)C(=O)c1cccc(-n2cccc2)c1	–	·	75	·	–	55	–
Cc1ccoc1C(=O)NCc1occc1C(=O)O	–	–	–	–	–	–	·
